Results from ChEMBL document CHEMBL3272288, “Cannabinoids. Synthesis and central nervous system activity of 8-substituted 10-hydroxy-5,5-dimethyl-5H-[1]benzopyrano[4,3-c]pyridine and derivatives” (1977).
Activity calls are given as the source filed them. No cut-off for these calls is given here.

Tests used:
[1] = test system: Rattus norvegicus; test: Antipsychotic activity in Long-Evens rat assessed as reduction in methamphetamine-induced hyperactivity at 10 mg/kg, po; type: functional
[2] = test system: Mus musculus; test: Antidepressant activity in mouse assessed as potentiation of (+/-)Dopa-induced motor responses at 5 mg/kg, po challenged with Dopa after 4 hrs compound treatment; type: functional, organism-based; design: dose 5 mg/kg
[3] = test system: Rattus norvegicus; test: Hyperexcitability activity in Long-Evens black-hooded rat assessed as behavioral responses to tactile stimulation at 20 mg/kg, po; type: functional, organism-based; design: dose 20 mg/kg
Procedure, shortened: (§1)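 Rats randomly split into groups of four, dosed orally, then held singly in a sound-attenuated room. At 1, 2, 3 and 4 h each was probed with a wooden rod and scored for exaggerated motor reaction, squeaking and biting (maximum 16 per response). Index is the summed score of the three responses divided by the maximum of 48.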

[4] = test system: Rattus norvegicus; test: Analgesic activity in po dosed Sprague-Dawley rat by tail flick assay; type: functional
[5] = test system: Mus musculus; test: Antianxiety activity in albino BALB/cJ mouse assessed as decrease in foot shock-induced fighting behavior at 10 mg/kg, po by tranquilizer activity test; type: functional
[6] = test system: Rattus norvegicus; test: Antipsychotic activity in Long-Evens rat assessed as reduction in methamphetamine-induced hyperactivity at 20 mg/kg, po; type: functional
[7] = test system: Mus musculus; test: Analgesic activity in po dosed mouse assessed as inhibition of acetic acid-induced writhing; type: functional
[8] = test system: Rattus norvegicus; test: Antianxiety activity in Long-Evens rat assessed as decrease in motor activity at 2 mg/kg, po by tranquilizer activity test; type: functional
[9] = test system: Rattus norvegicus; test: Antipsychotic activity in Long-Evens rat assessed as reduction in methamphetamine-induced hyperactivity at 5 mg/kg, po; type: functional
[10] = test system: Rattus norvegicus; test: Antianxiety activity in Long-Evens rat assessed as decrease in motor activity at 5 mg/kg, po by tranquilizer activity test; type: functional
[11] = test system: Canis familiaris; test: Antianxiety activity in po dosed beagle-like dog assessed as minimum dose required to produce moderate ataxia; type: functional, Canis lupus familiaris
Procedure, shortened: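 Minimum dose producing ataxia, with two or more dogs per dose.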

[12] = test system: Mus musculus; test: Antianxiety activity in albino BALB/cJ mouse assessed as decrease in foot shock-induced fighting behavior at 5 mg/kg, po by tranquilizer activity test; type: functional
[13] = test system: Rattus norvegicus; test: Hyperexcitability activity in Long-Evens black-hooded rat assessed as behavioral responses to tactile stimulation at 80 mg/kg, po; type: functional, organism-based; design: dose 80 mg/kg; procedure, shortened: as §1
[14] = test system: Felis catus; test: Sedative-hypnotic activity in cat assessed as change in total sleep time at 5 mg/kg, po after 12 hrs; type: functional
Procedure, shortened: (§2)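 Total sleep time was recorded 12 h after drug, with two or more cats per dose. The value is the change in minutes from paired control experiments; a negative value means decreased sleep.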

[15] = test system: Felis catus; test: Sedative-hypnotic activity in cat assessed as change in total sleep time at 1 mg/kg, po after 12 hrs; type: functional; procedure, shortened: as §2
[16] = test system: Rattus norvegicus; test: Antianxiety activity in Long-Evens rat assessed as decrease in motor activity at 10 mg/kg, po by tranquilizer activity test; type: functional
[17] = test system: Felis catus; test: Sedative-hypnotic activity in cat assessed as change in total sleep time at 2.5 mg/kg, po after 12 hrs; type: functional; procedure, shortened: as §2
[18] = test system: Rattus norvegicus; test: Antipsychotic activity in Long-Evens rat assessed as reduction in methamphetamine-induced hyperactivity at 2 mg/kg, po; type: functional
[19] = test system: Rattus norvegicus; test: Hyperexcitability activity in Long-Evens black-hooded rat assessed as behavioral responses to tactile stimulation at 10 mg/kg, po; type: functional, organism-based; design: dose 10 mg/kg; procedure, shortened: as §1
[20] = test system: Felis catus; test: Sedative-hypnotic activity in cat assessed as change in total sleep time at 0.5 mg/kg, po after 12 hrs; type: functional; procedure, shortened: as §2
[21] = test system: Felis catus; test: Sedative-hypnotic activity in cat assessed as change in total sleep time at 0.25 mg/kg, po after 12 hrs; type: functional; procedure, shortened: as §2
[22] = test system: Felis catus; test: Sedative-hypnotic activity in cat assessed as change in total sleep time at 0.1 mg/kg, po after 12 hrs; type: functional; procedure, shortened: as §2
[23] = test system: Rattus norvegicus; test: Antipsychotic activity in Long-Evens rat assessed as increase in methamphetamine-induced hyperactivity at 10 mg/kg, po; type: functional
[24] = test system: Rattus norvegicus; test: Antipsychotic activity in Long-Evens rat assessed as increase in methamphetamine-induced hyperactivity at 5 mg/kg, po; type: functional
[25] = test system: Mus musculus; test: Increase in foot shock-induced fighting behavior in albino BALB/cJ mouse at 5 mg/kg, po by tranquilizer activity test; type: functional
[26] = test system: Rattus norvegicus; test: Antianxiety activity in Long-Evens rat assessed as decrease in motor activity at 20 mg/kg, po by tranquilizer activity test; type: functional
[27] = test system: Rattus norvegicus; test: Antipsychotic activity in Long-Evens rat assessed as increase in methamphetamine-induced hyperactivity at 20 mg/kg, po; type: functional

Row | SMILES | inhibition in vivo at 10 mg/kg [1] [%] | Activity [2] | ED50 [4] [mg/kg] | inhibition in vivo at 10 mg/kg [5] [%] | ED50 [7] [mg/kg] | inhibition in vivo at 5 mg/kg [9] [%] | inhibition in vivo at 5 mg/kg [10] [%] | Activity [11] [mg/kg] | inhibition in vivo at 10 mg/kg [16] [%] | Activity [19] | further results
1 | C=CCOc1cc(C(C)CCCc2ccc(F)cc2)cc2c1-c1cnccc1C(C)(C)O2 (stereo not drawn) | 20 | Active | > 40 | 17 |  |  |  |  |  |  | Activity [3]: inactive; inhibition in vivo at 20 mg/kg [6]: 27%
2 | CCCCCC(C)C(C)c1cc(OC(C)=O)c2c(c1)OC(C)(C)c1ccncc1-2 (stereo not drawn) |  | Active |  | 48 | 3.3 | 46 | 86 | <5 |  |  | inhibition in vivo at 2 mg/kg [8]: 43%
3 | CC(CCCc1ccc(F)cc1)c1cc(O)c2c(c1)OC(C)(C)c1ccncc1-2 (stereo not drawn) |  | Active | 5.7 |  | 7.1 | 40 | 34 |  |  |  | inhibition in vivo at 5 mg/kg [12]: 58%
4 | CCCCCC(C)C(C)c1cc(OCCCN2CCCCC2)c2c(c1)OC(C)(C)c1ccncc1-2.Cl (stereo not drawn) | 15 | Active | > 40 |  |  |  |  |  |  |  | Activity [13]: inactive; Time [14]: -153 min; Activity [3]: inactive
5 | CCCCCc1cc(O)c2c(c1)OC(C)(C)[C@@H]1CCC(C)=C[C@@H]21 [DRONABINOL] |  | Active | 27.2 |  | 43 | 15 |  | 4 | 39 |  | inhibition in vivo at 5 mg/kg [12]: 36%; Time [15]: 29 min
6 | CCCCCC(C)C(C)c1cc(OCC2CC2)c2c(c1)OC(C)(C)c1ccncc1-2 (stereo not drawn) | 1 | Active | > 40 |  |  |  |  |  |  |  | Activity [13]: inactive; Activity [3]: inactive; Time [17]: 105 min
7 | CCCCCC(C)C(C)c1cc(OC(=O)OCC)c2c(c1)OC(C)(C)c1ccncc1-2 (stereo not drawn) |  | Active |  | 12 | 5.2 | 66 | 93 |  |  |  | inhibition in vivo at 2 mg/kg [18]: 37%
8 | C#CCN1CCC2=C(C1)c1c(O)cc(C(C)CCCc3ccc(F)cc3)cc1OC2(C)C (stereo not drawn) |  | Active | 3.7 | 47 | 5.3 | 25 |  | 1 | 57 | Active | Time [20]: 99 min
9 | CCCCCC(C)C(C)c1cc(O)c2c(c1)OC(C)(C)c1ccncc1-2 (stereo not drawn) |  | Active | 3.07 | 36 | 3.3 | 61 | 79 | <1 |  |  | inhibition in vivo at 5 mg/kg [12]: 29%; Time [21]: 193 min; Time [22]: 225 min
10 | CCCCCC(C)C(C)c1cc(O)c2c(c1)OC(C)(C)c1cc[n+]([O-])cc1-2 (stereo not drawn) |  | Active | > 40 | 44 | 8.6 |  | 14 |  | 40 | inactive | Time [20]: 59 min; Activity [23]: 12%; Activity [24]: 42%
11 | CCCCCC(C)C(C)c1cc(OC(=O)CCCN2CCCCC2)c2c(c1)OC(C)(C)c1ccncc1-2.Cl (stereo not drawn) |  | Active |  |  | 4 | 40 | 43 |  | 63 | Active | Activity [25]: 3%
12 | C#CCOc1cc(C(C)C(C)CCCCC)cc2c1-c1cnccc1C(C)(C)O2 (stereo not drawn) | 31 | Active | > 40 | 6 | > 40 |  | 27 | 2 |  | inactive | Time [15]: 82 min; Time [14]: 114 min; inhibition in vivo at 20 mg/kg [6]: 42%
13 | CCCCCC(C)C(C)c1cc(OC)c2c(c1)OC(C)(C)c1ccncc1-2 (stereo not drawn) | 12 | Active | > 200 | 29 | 158 |  |  | 2 | 37 | inactive | Time [15]: 58 min; inhibition in vivo at 20 mg/kg [26]: 46%; Activity [13]: inactive; Activity [24]: 15%; Time [14]: 102 min
14 | CCCCCC(C)C(C)c1cc(OCCCN2CCOCC2)c2c(c1)OC(C)(C)c1ccncc1-2.Cl (stereo not drawn) |  | Active | > 40 |  |  |  |  |  |  |  | Activity [27]: 28%; Activity [23]: 13%; Activity [13]: inactive; Time [14]: -11 min; Activity [3]: inactive
15 | C#CCN1CCC2=C(C1)c1c(O)cc(C(C)C(C)CCCCC)cc1OC2(C)C (stereo not drawn) |  | Active | 13.8 |  | 4.3 | 59 |  | 1 | 51 |  | inhibition in vivo at 5 mg/kg [12]: 48%; Time [22]: 100 min
16 | COc1cc(C(C)CCCc2ccc(F)cc2)cc2c1-c1cnccc1C(C)(C)O2 (stereo not drawn) | 48 | Active | > 40 | 65 |  |  |  | 10 |  |  | Time [14]: 121 min
17 | CC(CCCc1ccc(F)cc1)c1cc(O)c2c(c1)OC(C)(C)c1cc[n+]([O-])cc1-2 (stereo not drawn) |  | Active | > 40 | 24 | > 10 | 16 | 18 |  |  | inactive | 
